# Test results reported in ChEMBL document CHEMBL2086366, “Chemical optimization of new ligands of the low-density lipoprotein receptor as potential vectors for central nervous system targeting” (J Med Chem, 2012).
# *1 amine or outer side, *2 acyl side, *3 side chain or, on linkers, in order; H or OH if unused. Where a SMILES comes first, the peptide text is derived from it. Bridges are numbered along the chain shown (N, C = ends). [ ]: non-standard residue; d: D form. X1 = CSCC[C@@H](C(=O)[*:2])N(C[C@@H](CS[*:3])NC(C)=O)[*:1]
# Target: Low-density lipoprotein receptor (Homo sapiens) (UniProt P01130)
# Assay: Displacement of S-tagged Ac-DSGL[CMPRLRGC]cDPR-NH2 from human DsRed2-fused LDLR expressed in CHO cells at 10 uM after 1 hr by FRET assay
# Type: cell-based
# In short: (§1)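 CHO cells stably expressing hLDLR-DsRed2 (Ham-F12, 5% FBS, Geneticin) at 800 000 cells/well were incubated in triplicate with S-tagged reference peptide (10 μM) plus test peptide (10 μM) in Ham-F12/1% BSA, 1 h, 37 °C. Scrambled and untagged peptide controls were included; values are means of at least three points.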
# Sequence of Low-density lipoprotein receptor (Homo sapiens) (P01130 whole entry, the tested form may be a part): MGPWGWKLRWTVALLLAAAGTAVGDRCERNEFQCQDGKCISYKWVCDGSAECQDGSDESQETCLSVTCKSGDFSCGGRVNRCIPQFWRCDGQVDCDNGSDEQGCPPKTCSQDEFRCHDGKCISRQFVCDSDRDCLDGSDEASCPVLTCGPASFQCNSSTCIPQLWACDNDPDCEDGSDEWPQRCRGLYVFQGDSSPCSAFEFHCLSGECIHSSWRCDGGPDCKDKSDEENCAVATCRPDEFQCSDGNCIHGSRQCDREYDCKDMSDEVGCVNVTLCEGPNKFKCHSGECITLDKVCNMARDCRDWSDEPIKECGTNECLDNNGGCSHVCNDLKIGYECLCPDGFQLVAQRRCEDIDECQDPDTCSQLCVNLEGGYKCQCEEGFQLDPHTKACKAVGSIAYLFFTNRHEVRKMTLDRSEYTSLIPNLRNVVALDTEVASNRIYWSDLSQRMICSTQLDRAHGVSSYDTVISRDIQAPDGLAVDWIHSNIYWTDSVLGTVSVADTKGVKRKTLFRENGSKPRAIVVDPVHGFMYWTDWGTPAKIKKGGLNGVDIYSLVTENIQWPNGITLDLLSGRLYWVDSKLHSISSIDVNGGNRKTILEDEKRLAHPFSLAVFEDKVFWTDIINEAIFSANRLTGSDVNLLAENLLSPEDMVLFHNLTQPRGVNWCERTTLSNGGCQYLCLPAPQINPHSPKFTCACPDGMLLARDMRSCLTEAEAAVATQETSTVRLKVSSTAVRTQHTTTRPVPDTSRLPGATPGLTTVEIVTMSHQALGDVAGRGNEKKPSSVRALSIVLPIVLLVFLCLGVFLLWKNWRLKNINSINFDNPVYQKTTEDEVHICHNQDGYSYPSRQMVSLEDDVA
row,inhibition [%],Compound
1,55,CSCC[C@@H]1NC(=O)[C@@H](NC(=O)[C@H](CC(C)C)NC(=O)CNC(=O)[C@H](CO)NC(=O)[C@H](C)NC(C)=O)CSSC[C@@H](C(=O)N[C@@H](CC(=O)O)C(=O)N2CCC[C@H]2C(=O)N[C@@H](CCCNC(=N)N)C(N)=O)NC(=O)CNC(=O)[C@H](CCCNC(=N)N)NC(=O)[C@H](CC(C)C)NC(=O)[C@H](CCCNC(=N)N)NC(=O)[C@@H]2CCCN2C1=O (Ac-ASGLCMPRLRGCDPR-NH2; disulfide 5-12)
2,50,CSCC[C@H](NC(=O)[C@H](CS)NC(=O)[C@H](CC(C)C)NC(=O)CNC(=O)[C@H](CO)NC(=O)[C@H](CC(=O)O)NC(C)=O)C(=O)N1CCC[C@H]1C(=O)N[C@@H](CCCNC(=N)N)C(=O)N[C@@H](CC(C)C)C(=O)N[C@@H](CCCNC(=N)N)C(=O)NCC(=O)N[C@@H](CS)C(=O)N[C@@H](CC(=O)O)C(=O)N1CCC[C@H]1C(=O)N[C@@H](CCCNC(=N)N)C(N)=O
3,0,Ac-DSGLCMPRLRGADPR-NH2
4,20,CSCC[C@@H]1NC(=O)[C@@H](NC(=O)[C@H](CC(C)C)NC(=O)CNC(=O)[C@H](CO)NC(=O)[C@H](CC(=O)O)NC(C)=O)CSSC[C@@H](C(=O)N[C@@H](CC(=O)O)C(=O)N2CCC[C@H]2C(=O)N[C@@H](CCCNC(=N)N)C(N)=O)NC(=O)[C@H](C)NC(=O)[C@H](CCCNC(=N)N)NC(=O)[C@H](CC(C)C)NC(=O)[C@H](CCCNC(=N)N)NC(=O)[C@@H]2CCCN2C1=O (Ac-DSGLCMPRLRACDPR-NH2; disulfide 5-12)

# Target: Low-density lipoprotein receptor (Homo sapiens) (UniProt P01130)
# Assay: Displacement of S-tagged Ac-[cMPRLRGC]c-NH2 from human DsRed2-fused LDLR expressed in CHO cells at 10 uM after 1 hr by FRET assay
# Type: cell-based
# In short: as §1
row,inhibition [%],Compound
1,31,CSCC[C@@H]1NC(=O)[C@H](NC(C)=O)CSSC[C@@H](C(N)=O)NC(=O)CNC(=O)[C@H](CCCN)NC(=O)[C@H](CC(C)C)NC(=O)[C@H](CCCN)NC(=O)[C@@H]2CCCN2C1=O
2,0,CSCC[C@@H]1NC(=O)[C@H](NC(C)=O)CNC(=N)NC[C@@H](C(N)=O)NC(=O)CNC(=O)[C@H](CCCNC(=N)N)NC(=O)[C@H](CC(C)C)NC(=O)[C@H](CCCNC(=N)N)NC(=O)[C@@H]2CCCN2C1=O
3,34,CSCC[C@H](NC(=O)[C@@H]1CCCN1C(=O)[C@@H](CCCNC(=N)N)[C@H]1CSSC[C@H](N)C(=O)NCC(=O)N[C@@H](CCCNC(=N)N)C(=O)N[C@@H](CC(C)C)C(=O)N1)C(=O)NC(C)=O
4,37,CSCC[C@@H]1NC[C@H](NC(C)=O)CSSC[C@@H](C(N)=O)NC(=O)CNC(=O)[C@H](CCCNC(=N)N)NC(=O)[C@H](CC(C)C)NC(=O)[C@H](CCCNC(=N)N)NC(=O)[C@@H]2CCCN2C1=O (H-[X1]PRLRGC-NH2; disulfide 1-7)
5,58,CSCC[C@@H]1NC(=O)[C@H](NC(C)=O)CSSC[C@@H](C(N)=O)NC(=O)CNC(=O)[C@H](CCCNC(=N)N)NC(=O)[C@H](CC(C)C)NC[C@H](CCCNC(=N)N)NC(=O)[C@@H]2CCCN2C1=O
6,13,CSCC[C@@H]1NC(=O)[C@H](NC(C)=O)Cc2cn(nn2)CC[C@@H](C(N)=O)NC(=O)CNC(=O)[C@H](CCCNC(=N)N)NC(=O)[C@H](CC(C)C)NC(=O)[C@H](CCCNC(=N)N)NC(=O)[C@@H]2CCCN2C1=O
7,22,CSCC[C@@H]1NC(=O)[C@H](NC(C)=O)CSSC[C@@H](C(N)=O)NC(=O)CNC(=O)[C@H](CCCNC(=N)N)NC(=O)[C@H](CC(C)C)NC(=O)[C@H](CCCNC(=N)N)NC(=O)CN(C)C1=O
8,0,CSCC[C@@H]1NC(=O)[C@H](NC(C)=O)CSSC[C@@H](C(N)=O)NC(=O)CNC(=O)[C@H](CCCNC(=N)N)NC(=O)[C@H](CC(C)C)NC(=O)[C@H](CCCNC(=N)N)NC(=O)c2ccccc2NC1=O
9,12,"CSCCC1NC(=O)[C@H](NC(C)=O)CNC(=O)C[C@@H](C(N)=O)NC(=O)CNC(=O)[C@H](CCCNC(=N)N)NC(=O)[C@H](CC(C)C)NC(=O)[C@H](CCCNC(=N)N)NC(=O)[C@@H]2CCCN2C1=O (single isomer, unassigned)"
10,0,CSCC[C@@H]1NC(=O)[C@H](NC(C)=O)CSSC[C@@H](C(N)=O)NC(=O)CNC(=O)[C@H](CCCN)NC(=O)[C@H](CC(C)C)NC(=O)[C@H](CCCNC(=N)N)NC(=O)[C@@H]2CCCN2C1=O
11,0,COCC[C@@H]1NC(=O)[C@H](NC(C)=O)CSSC[C@@H](C(N)=O)NC(=O)CNC(=O)[C@H](CCCNC(=N)N)NC(=O)[C@H](CC(C)C)NC(=O)[C@H](CCCNC(=N)N)NC(=O)[C@@H]2CCCN2C1=O
12,54,CSCC[C@@H]1NC(=O)[C@H](NC(C)=O)CSSC[C@@H](C(N)=O)NC(=O)[C@@H](C)NC(=O)[C@H](CCCNC(=N)N)NC(=O)[C@H](CC(C)C)NC(=O)[C@H](CCCNC(=N)N)NC(=O)[C@@H]2CCCN2C1=O
13,34,CSCC[C@H](NC(=O)[C@@H]1CCCN1C(=O)[C@H]1CSSC[C@H](N)C(=O)NCC(=O)N[C@@H](CCCNC(=N)N)C(=O)N[C@@H](CC(C)C)C(=O)N[C@@H](CCCNC(=N)N)C(=O)N1)C(=O)NC(C)=O
14,28,CSCC[C@H](NC(=O)[C@H]1CSSC[C@H](N)C(=O)NCC(=O)N[C@@H](CCCNC(=N)N)C(=O)N[C@@H](CC(C)C)C(=O)N[C@@H](CCCNC(=N)N)C(=O)N2CCC[C@H]2C(=O)N1)C(=O)NC(C)=O
15,0,CSCC[C@@H]1NC(=O)[C@H](NC(C)=O)CSSC[C@@H](C(N)=O)NC(=O)CNC(=O)[C@H](CCCNC(=N)N)NC(=O)[C@H](CC(C)C)NC(=O)[C@H](CCCNC(=N)N)NC[C@@H]2CCCN2C1=O
16,22,CSCC[C@@H]1NC(=O)[C@H](NC(C)=O)C/C=C\C[C@@H](C(N)=O)NC(=O)CNC(=O)[C@H](CCCNC(=N)N)NC(=O)[C@H](CC(C)C)NC(=O)[C@H](CCCNC(=N)N)NC(=O)[C@@H]2CCCN2C1=O
17,28,CSCC[C@@H]1NC(=O)[C@H](NC(C)=O)CSSC[C@@H](C(N)=O)NC(=O)CNC(=O)[C@H](CCCNC(=N)N)NC(=O)[C@H](CC(C)C)NC(=O)[C@H](CCCN)NC(=O)[C@@H]2CCCN2C1=O
18,40,CSCC[C@@H]1NC(=O)[C@H](NC(C)=O)CSSC[C@@H](C(N)=O)NC(=O)CNC(=O)[C@H](CCCNC(=N)N)NC[C@H](CC(C)C)NC(=O)[C@H](CCCNC(=N)N)NC(=O)[C@@H]2CCCN2C1=O
19,0,CC(=O)N[C@@H]1CSSC[C@@H](C(N)=O)NC(=O)CNC(=O)[C@H](CCCNC(=N)N)NC(=O)[C@H](CC(C)C)NC(=O)[C@H](CCCNC(=N)N)NC(=O)[C@@H]2CCCN2C(=O)[C@H](Cc2cccs2)NC1=O
20,41,CSCC[C@@H]1NC(=O)C(NC(C)=O)CSCC(C(N)=O)NC(=O)CNC(=O)[C@H](CCCNC(=N)N)NC(=O)[C@H](CC(C)C)NC(=O)[C@H](CCCNC(=N)N)NC(=O)[C@@H]2CCCN2C1=O (mixture of isomers)
21,33,CSCC[C@H]1CN2CCC[C@H]2C(=O)N[C@@H](CCCNC(=N)N)C(=O)N[C@@H](CC(C)C)C(=O)N[C@@H](CCCNC(=N)N)C(=O)NCC(=O)N[C@H](C(N)=O)CSSC[C@@H](NC(C)=O)C(=O)N1
22,0,CC(=O)N[C@@H]1CSSC[C@@H](C(N)=O)NC(=O)CNC(=O)[C@H](CCCNC(=N)N)NC(=O)[C@H](CC(C)C)NC(=O)[C@H](CCCNC(=N)N)NC(=O)[C@@H]2CCCN2C(=O)[C@@H]2CSCN2C1=O
23,21,CSCC[C@@H]1NC(=O)[C@H](NC(C)=O)CSSC[C@@H](C(N)=O)NC(=O)CNC(=O)[C@H](CCCNC(=N)N)NC(=O)[C@H](CC(C)C)NC(=O)[C@H](CCCNC(=N)N)NC(=O)[C@@H]2c3ccccc3CCN2C1=O
